# Reference: article PMC4050191 (FEBS Open Bio, 2014)
# Where two headings read alike, the source gives them in different places.
# How the values were obtained:
# C-HsCen1-T138E = test: ITC, peptide binding to C-HsCen1-T138E; design: species or system human; details: C-HsCen1-T138E versus C-HsCen1; +Ca2+ (Fig. S3)
# How it was run: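 Binding measured by ITC at 30 °C. Cell contained E. coli-expressed, heat-treated, chromatographically purified centrin at 10 μM. N-acetylated, C-amidated target peptide at 100 μM was injected in 8–10 μL steps. Buffer was 50 mM MOPS, 100 mM NaCl, pH 7.5 with 1 mM CaCl₂. The first 2 μL injection was discarded. Baseline-corrected integrated heats were fitted for n, Ka and ΔH. Peptide-into-buffer injections gave dilution heat.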
# C-HsCen2-S158D = test: ITC, peptide binding to C-HsCen2 S158D; design: species or system human; details: absence of Ca2+; versus C-HsCen2 wild type
# How it was run: (§1)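 Recombinant human centrin (full-length or C-terminal domain; Asp variants made by double-PCR mutagenesis) was expressed in E. coli BL21(DE3), heat-treated at 63 °C, then purified by ion-exchange, phenyl and gel-filtration chromatography. ITC at 30 °C: 10 μM centrin titrated with 100 μM N-acetylated, C-amidated peptide in 50 mM MOPS, 100 mM NaCl, pH 7.5, plus 1 mM CaCl₂ or 2 mM EDTA. Dilution heats subtracted; data fitted for n, Ka and ΔH.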
# [1] = test system: HsCen1-T138D (phosphomimetic human centrin 1); test: ITC, peptide binding to HsCen1-T138D; details: EDTA; HsCen1-T138D versus HsCen1
# [2] = test system: HsCen1 (full-length human centrin 1); test: ITC, peptide binding to full-length HsCen1; details: centrin 1; +Ca2+ versus EDTA
# How it was run: as §1
# C-HsCen1-T138D = test: ITC, peptide binding to C-HsCen1-T138D; design: species or system human; details: EDTA; C-HsCen1-T138D versus C-HsCen1
# How it was run: as §1
# C-HsCen2-T138D = test: ITC, peptide binding to C-HsCen2 T138D; design: species or system human; details: versus C-HsCen2 wild type
# How it was run: as §1
# C-HsCen2 T138D-S158D = test: ITC, peptide binding to C-HsCen2 T138D-S158D; design: species or system human; details: versus C-HsCen2 wild type
# How it was run: as §1
# [3] = test system: HsC1P (human centrin 1 phosphorylated by CK2 at T138); test: ITC, peptide binding to CK2-phosphorylated HsCen1; details: EDTA / absence of Ca2+; phosphorylated versus unphosphorylated centrin 1
# [4] = biological target: C-terminal domain of human centrin 1 T138D (human); test: ITC
# [5] = biological target: C-terminal domain of human centrin 1 T138E (human); test: ITC
# [6] = biological target: C-terminal domain of human centrin 1 T138D (human); test: ITC; remark: listed apart in the source
# [7] = biological target: C-terminal domain of human centrin 1 T138E (human); test: ITC; remark: listed apart in the source
substance,measurement,setting,value
325-MAVATGSWDSFLKIWN-340 [Trd],factor of decrease of affinity by the T138E mutation,C-HsCen1-T138E,7
846-NWKLLAKGLLIRERLKR-863 [P17-XPC],factor of reduction of affinity by the S158D mutation,C-HsCen2-S158D,3.7
same,factor of reduction of binding by the T138D phosphomimetic mutation,[1],4
same,factor of increase of binding by the presence of Ca2+,[2],5
same,factor of decrease of affinity by the T138D mutation,C-HsCen1-T138D,2
same,factor of reduction of affinity by the T138D mutation,C-HsCen2-T138D; absence of Ca2+,3
same,factor of reduction of affinity by the T138D mutation,C-HsCen2-T138D; presence of Ca2+,2
same,factor of reduction of affinity by the T138D-S158D double mutation,C-HsCen2 T138D-S158D; absence of Ca2+,9
same,factor of reduction of affinity by the T138D-S158D double mutation,C-HsCen2 T138D-S158D; presence of Ca2+,2
same,factor of reduction of binding by phosphorylation at T138,[3],10
"P17-XPC, 17-residue peptide of human XPC",Ka,[4],4.55e+06 M⁻¹
same,dH,[4],-30.2 kcal/mol
same,Ka,[5],430000 M⁻¹
same,dH,[5],-32.6 kcal/mol
same,Ka,[6],3.34e+07 M⁻¹
same,dH,[6],-23.6 kcal/mol
same,Ka,[7],9.03e+06 M⁻¹
